Results published in ChEMBL document CHEMBL4680084, “New β-Lactam Derivatives Modulate Cell Adhesion and Signaling Mediated by RGD-Binding and Leukocyte Integrins” (J Med Chem, 2016).
The source made the active and inactive calls. No cut-off for these calls is given here.

Experiments:
[1] = molecular target: T1, Integrin alpha-5/beta-1 (Homo sapiens, UniProt P05556+P08648); test: Inhibition of fibronectin binding to alpha5beta1 isolated from human K562 cells incubated for 1 hr by […] competitive solid-phase binding assay; assay type: tissue-based
Method in brief: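 Plates coated overnight at 4 °C in carbonate buffer pH 9.6 with fibronectin 0.5 µg/mL (αvβ3, αvβ6, α5β1), fibrinogen 10 µg/mL (αIIbβ3, αvβ5) or ICAM-1 (αLβ2). Blocked 1 h in buffer containing Ca/Mg/Mn 1 mM each and 1% BSA. Purified integrin (3–10 µg/mL) incubated with compound (10⁻⁴–10⁻¹⁰ M) 1 h at room temperature. Bound integrin detected with primary antibody then AlexaFluor488 secondary, Ex485/Em535. Duplicate, at least three repeats.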

[2] = test system: SK-MEL-24; test: Toxicity in human SK-MEL-24 cells assessed as induction of cell necrosis and/or apoptosis incubated for 3 hrs by annexin V-PE and 7-AAD staining based by flow cytometry; settings: sk-mel-24, 3 h
Method in brief: (§1)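 After 3 h incubation, cells resuspended in complete medium and stained with annexin V-PE/7-AAD reagent for 20 min at room temperature in the dark. Flow cytometry sorted cells into viable, early apoptotic and late apoptotic/necrotic populations.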

[3] = test system: MCF7; test: Toxicity in human MCF7 cells assessed as induction of cell necrosis and/or apoptosis incubated for 3 hrs by annexin V-PE and 7-AAD staining based by flow cytometry; settings: mcf7, 3 h; method in brief: as §1
[4] = test system: HT-29; test: Toxicity in human HT-29 cells assessed as induction of cell necrosis and/or apoptosis incubated for 3 hrs by annexin V-PE and 7-AAD staining based by flow cytometry; settings: ht-29, 3 h; method in brief: as §1
[5] = test system: K562; test: Toxicity in human K562 cells assessed as induction of cell necrosis and/or apoptosis incubated for 3 hrs by annexin V-PE and 7-AAD staining based by flow cytometry; settings: k562, 3 h; method in brief: as §1
[6] = test system: HEL; test: Toxicity in human HEL cells assessed as induction of cell necrosis and/or apoptosis incubated for 3 hrs by annexin V-PE and 7-AAD staining based by flow cytometry; method in brief: as §1
[7] = molecular target: T2, Integrin alpha-V/beta-3 (Homo sapiens, UniProt P05106+P06756); test: Agonist activity at alphaVbeta3 in human SK-MEL-24 cells assessed as increase in cell adhesion to fibronectin pre-incubated for 30 mins before fibronectin and further incubated for 1 hr by nitrophenyl-N-acetyl-beta-D-glucosaminide substrate based chromogenic assay
Method in brief: (§2)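 Compound or methanol vehicle pre-incubated with cells for 30 min at room temperature. Cells then plated on wells coated overnight at 4 °C with fibronectin 10 µg/mL (SK-MEL-24, K562, HT-29) or fibrinogen 10 µg/mL (MCF7, HEL). Seeding was 50,000 cells/well, or 100000 for HEL. Adhesion ran 1 h at room temperature. Wells washed with 1% BSA/PBS. Adherent cells read by hexosaminidase substrate, absorbance 405 nm. Quadruplicate, at least three repeats.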

[8] = molecular target: T3, Integrin alpha-V/beta-5 (Homo sapiens, UniProt P06756+P18084); test: Agonist activity at alphaVbeta5 in human MCF7 cells assessed as increase in cell adhesion to fibrinogen pre-incubated for 30 mins before fibrinogen and further incubated for 1 hr by nitrophenyl-N-acetyl-beta-D-glucosaminide substrate based chromogenic assay; method in brief: as §2
[9] = molecular target: T4, Integrin alpha-V/beta-6 (Homo sapiens, UniProt P06756+P18564); test: Antagonist activity at alphaVbeta6 in human HT-29 cells assessed as reduction in cell adhesion to fibronectin pre-incubated for 30 mins before fibronectin and further incubated for 1 hr by nitrophenyl-N-acetyl-beta-D-glucosaminide substrate based chromogenic assay
Method in brief: as §2, with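 “BSA/PBS.” for “BSA/PBS. Adherent cells read by hexosaminidase substrate, absorbance 405 nm.”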

[10] = molecular target: T1, Integrin alpha-5/beta-1; test: Agonist activity at alpha5beta1 in human K562 cells assessed as increase in cell adhesion to fibronectin pre-incubated for 30 mins before fibronectin and further incubated for 1 hr by nitrophenyl-N-acetyl-beta-D-glucosaminide substrate based chromogenic assay; method in brief: as §2
[11] = molecular target: T5, Integrin alpha-IIb/beta-3 (Homo sapiens, UniProt P05106+P08514); test: Agonist activity at alpha2bbeta3 in human HEL cells assessed as increase in cell adhesion to fibrinogen pre-incubated for 30 mins before fibrinogen and further incubated for 1 hr by nitrophenyl-N-acetyl-beta-D-glucosaminide substrate based chromogenic assay
Method in brief: as §2, with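 “BSA/PBS.” for “BSA/PBS. Adherent cells read by hexosaminidase substrate, absorbance 405 nm.”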

[12] = molecular target: T5, Integrin alpha-IIb/beta-3; test: Antagonist activity at alpha2bbeta3 in human HEL cells assessed as reduction in cell adhesion to fibrinogen pre-incubated for 30 mins before fibrinogen and further incubated for 1 hr by nitrophenyl-N-acetyl-beta-D-glucosaminide substrate based chromogenic assay
Method in brief: as §2, with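 “BSA/PBS.” for “BSA/PBS. Adherent cells read by hexosaminidase substrate, absorbance 405 nm.”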

[13] = molecular target: T6, Integrin alpha-4/beta-1 (Homo sapiens, UniProt P05556+P13612); test: Antagonist activity at alpha4beta1 in human Jurkat E6.1 cells assessed as reduction in cell adhesion to VCAM1 pre-incubated for 30 mins before VCAM1 and further incubated for 30 mins by […]; assay type: cell-based
[14] = molecular target: T7, Integrin alpha-L/beta-2 (LFA-1) (Homo sapiens, UniProt P05107+P20701); test: Agonist activity at alphaLbeta2 in human Jurkat E6.1 cells assessed as increase in cell adhesion to ICAM1 pre-incubated for 30 mins before ICAM1 and further incubated for 30 mins by […]; assay type: cell-based
Method in brief: (§3)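 Jurkat E6.1 cells labelled with CellTracker green CMFDA (12.5 µM, 30 min, 37 °C), washed, then pre-incubated 30 min at 37 °C with compound or methanol. Plated at 500,000/well on VCAM-1 (α4β1) or ICAM-1 (αLβ2) coated wells (5 µg/mL) for 30 min at 37 °C. Cells lysed in 0.5% Triton X-100; fluorescence read Ex485/Em535. Quadruplicate, at least three repeats.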

[15] = molecular target: T7, Integrin alpha-L/beta-2 (LFA-1); test: Antagonist activity at alphaLbeta2 in human Jurkat E6.1 cells assessed as reduction in cell adhesion to ICAM1 pre-incubated for 30 mins before ICAM1 and further incubated for 30 mins by […]; assay type: cell-based; method in brief: as §3
[16] = molecular target: T2, Integrin alpha-V/beta-3; test: Inhibition of fibronectin binding to human recombinant alphaVbeta3 expressed in HEK293 cells incubated for 1 hr by […] competitive solid-phase binding assay; assay type: cell-based
[17] = molecular target: T3, Integrin alpha-V/beta-5; test: Inhibition of fibrinogen binding to alphaVbeta5 isolated form human mCf7 cells incubated for 1 hr by […] competitive solid-phase binding assay
[18] = molecular target: T4, Integrin alpha-V/beta-6; test: Inhibition of fibronectin binding to alphaVbeta6 isolated form human HT-29 cells incubated for 1 hr by […] competitive solid-phase binding assay; assay type: tissue-based
[19] = molecular target: T6, Integrin alpha-4/beta-1; test: Inhibition of fibronectin binding to […] isolated from human Jurkat E6.1 cells incubated for 1 hr by scintillation-proximity assay based competitive solid-phase binding assay; assay type: tissue-based
[20] = molecular target: T1, Integrin alpha-5/beta-1; test: Agonist activity at alpha5beta1 in human K562 cells assessed as increase in cell adhesion to fibronectin pre-incubated for 30 mins and further incubated for 1 hr by nitrophenyl-N-acetyl-beta-D-glucosaminide substrate based chromogenic assay; settings: filed as agonist, time 90.0 min; method in brief: as §2
[21] = molecular target: T1, Integrin alpha-5/beta-1; test: (§4) Agonist activity at alpha5beta1 in human K562 cells assessed as increase in cell adhesion to fibronectin at 10 ug/ml pre-incubated for 30 mins and further incubated for 1 hr in presence of integrin antagonist c(-RGDfV) by nitrophenyl-N-acetyl-beta-D-glucosaminide substrate based chromogenic assay; settings: dose 10.0 µg/ml, time 90.0 min
Method in brief: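 Agonist-coated wells (10 µg/mL in methanol). Cells pre-treated 10 min before plating with neutralizing anti-α5, anti-αv or anti-α4 antibody (10 µg/mL), or pre-incubated with c(-RGDfV) (1 µM). K562 plated at 50,000/well and Jurkat E6.1 at 500,000/well. Adhesion quantified as in the standard assay.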

[22] = molecular target: T1, Integrin alpha-5/beta-1; test: as §4, with “pre-incubated for 30 mins” left out, “of neutralizing antibody against the alpha5” for “of”, “subunit” for “antagonist c(-RGDfV)”; settings: dose 10.0 µg/ml, time 90.0 min
[23] = molecular target: T5, Integrin alpha-IIb/beta-3; test: Agonist activity at alpha2bbeta3 in human K562 cells assessed as increase in cell adhesion to fibrinogen pre-incubated for 30 mins and further incubated for 1 hr in presence of alpha2bbeta3 antagonist Tirofiban by nitrophenyl-N-acetyl-beta-D-glucosaminide substrate based chromogenic assay; settings: filed as agonist, time 90.0 min
[24] = molecular target: T1, Integrin alpha-5/beta-1; test: Agonist activity at alpha5beta1 in human K562 cells assessed as assessed as increase in ERK1/2 phosphorylation at 1 to 100 nM by Western blot analysis; assay type: cell-based; settings: filed as agonist, dose 1-100 nM
[25] = molecular target: T6, Integrin alpha-4/beta-1; test: Antagonist activity at alpha4beta1 in human Jurkat E6.1 cells assessed as reduction in VCAM-1 induced ERK1/2 phosphorylation at 1 to 100 nM by Western blot analysis; assay type: cell-based; settings: filed as antagonist, dose 1-100 nM
[26] = molecular target: T5, Integrin alpha-IIb/beta-3; test: Inhibition of fibrinogen binding to alpha2bbeta3 isolated from human HEL cells incubated for 1 hr by […] competitive solid-phase binding assay
[27] = molecular target: T2, Integrin alpha-V/beta-3; test: Antagonist activity at alphaVbeta3 in human SK-MEL-24 cells assessed as reduction in cell adhesion to fibronectin pre-incubated for 30 mins before fibronectin and further incubated for 1 hr by nitrophenyl-N-acetyl-beta-D-glucosaminide substrate based chromogenic assay
Method in brief: as §2, with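 “BSA/PBS.” for “BSA/PBS. Adherent cells read by hexosaminidase substrate, absorbance 405 nm.”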

[28] = molecular target: T3, Integrin alpha-V/beta-5; test: Antagonist activity at alphaVbeta5 in human MCF7 cells assessed as reduction in cell adhesion to fibrinogen pre-incubated for 30 mins before fibrinogen and further incubated for 1 hr by nitrophenyl-N-acetyl-beta-D-glucosaminide substrate based chromogenic assay
Method in brief: as §2, with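 “BSA/PBS.” for “BSA/PBS. Adherent cells read by hexosaminidase substrate, absorbance 405 nm.”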

[29] = molecular target: T4, Integrin alpha-V/beta-6; test: Agonist activity at alphaVbeta6 in human HT-29 cells assessed as increase in cell adhesion to fibronectin pre-incubated for 30 mins before fibronectin and further incubated for 1 hr by nitrophenyl-N-acetyl-beta-D-glucosaminide substrate based chromogenic assay; method in brief: as §2
[30] = molecular target: T1, Integrin alpha-5/beta-1; test: Antagonist activity at alpha5beta1 in human K562 cells assessed as reduction in cell adhesion to fibronectin pre-incubated for 30 mins before fibronectin and further incubated for 1 hr by nitrophenyl-N-acetyl-beta-D-glucosaminide substrate based chromogenic assay; method in brief: as §2
[31] = molecular target: T6, Integrin alpha-4/beta-1; test: Antagonist activity at alpha4beta1 in human Jurkat E6.1 cells assessed as reduction in exposure of HUTS-21 epitope measured by mAb binding; assay type: cell-based; settings: filed as antagonist
Method in brief: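 Jurkat E6.1 cells at 10⁶/mL in 1% BSA/HBSS incubated 30 min at 37 °C with compound. PE-labelled HUTS-21 mAb then added for 45 min at room temperature. Cells washed, 10,000 analysed by flow cytometry. MFI corrected to isotype control set to 0. Four independent experiments in duplicate.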

SMILES	IC50 [1] [nM]	Activity [2]	Activity [3]	Activity [4]	Activity [5]	Activity [6]	EC50 [7] [nM]	EC50 [8] [nM]	IC50 [9] [nM]	EC50 [11] [nM]	IC50 [12] [nM]	IC50 [13] [nM]	EC50 [14] [nM]	IC50 [15] [nM]	IC50 [16] [nM]	IC50 [17] [nM]	IC50 [18] [nM]	IC50 [19] [nM]	Activity [25]	further results
Cc1ccccc1NC(=O)N1C(=O)CC1CC(=O)NCCC(=O)O (stereo not given)	36	Non-Toxic	Non-Toxic	Non-Toxic	Non-Toxic	Non-Toxic	187	670	44.4	> 5000	> 5000	17.4	> 5000	> 5000	116	634	23.4	12.4	Dose-dependent effect	EC50 [10]: 49 nM; Activity [20]: Dose-dependent effect; Activity [21]: inactive; Activity [22]: inactive; Activity [23]: Active; Activity [24]: Dose-dependent effect
Nc1ccc(CNC(=O)N2C(=O)C[C@H]2C(=O)O)cc1.O=C(O)C(F)(F)F	331	Non-Toxic	Non-Toxic	Non-Toxic	Non-Toxic	Non-Toxic	> 5000	> 5000	> 5000	> 5000	> 5000	8.8	> 5000	> 5000	> 1000	> 1000	> 1000	7.6	Dose-dependent effect	IC50 [26]: > 1000 nM; IC50 [27]: > 5000 nM; IC50 [28]: > 5000 nM; EC50 [29]: > 5000 nM; IC50 [30]: 525 nM; Activity [31]: Dose-dependent effect
